Assay results as given in ChEMBL document CHEMBL4689842, “EUbOPEN Chemogenomics Library wave 1” (2021).
Values joined by “and” are separate entries in the source; they are usually repeats but may differ in a detail not shown here. Equal values may be shown once.

Tested on: Fibroblast
Test: Multiplex assay against human fibroblast
Type: toxicity, cell-based
How it was run: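 At seeding, live cells were stained with Hoechst33342, BioTracker Green Microtubule Cytoskeleton Dye, MitoTracker Red and Annexin V Alexa Fluor 680. After compound addition they were imaged on a CQ1 microscope at 37°C and 5% CO2, and CellPathfinder machine-learning gating sorted them into Hoechst high-intensity objects or normal cells, with normal cells further split into healthy, pyknosed or fragmented nuclei and pyknosed cells into mitotic or apoptotic. Tubulin, mitochondrial-mass and membrane-permeability phenotypes are given as per cents of cells with healthy nuclei.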

[1] = 12 h, 1 µM, compound concentration 1 uM, replicate 1
[2] = 12 h, 1 µM, compound concentration 1 uM, replicate 2
[3] = 12 h, 10 µM, compound concentration 10 uM, replicate 1
[4] = 12 h, 10 µM, compound concentration 10 uM, replicate 2
[5] = 24 h, 1 µM, compound concentration 1 uM, replicate 1
[6] = 24 h, 1 µM, compound concentration 1 uM, replicate 2
[7] = 24 h, 10 µM, compound concentration 10 uM, replicate 1
[8] = 24 h, 10 µM, compound concentration 10 uM, replicate 2
[9] = 48 h, 1 µM, compound concentration 1 uM, replicate 1
[10] = 48 h, 1 µM, compound concentration 1 uM, replicate 2
[11] = 48 h, 10 µM, compound concentration 10 uM, replicate 1
[12] = 48 h, 10 µM, compound concentration 10 uM, replicate 2

Cc1c[nH]c2nccc(Oc3c(F)cc(Nc4cc(Cl)nc(N)n4)cc3F)c12 [BAY-549]
Population Apoptotic (%) [1]: 54%
Population Fragmented Nuclei (%) [1]: 25%
Population Healthy Nuclei (%) [1]: 41%
Population Hoechst High Intensity Objects (%) [1]: 12%
Population Membrane Permeable-Phenotype (%) [1]: 32%
Population Mitochondria Different-Phenotype (%) [1]: 3%
Population Mitotic Cells (%) [1]: 46%
Population Normal (%) [1]: 87%
Population Pyknosed Nuclei (%) [1]: 33%
Population Tubulin-Different-Phenotype (%) [1]: 38%
Total Cell Count [1]: 172
Population Apoptotic (%) [2]: 44%
Population Fragmented Nuclei (%) [2]: 12%
Population Healthy Nuclei (%) [2]: 73%
Population Hoechst High Intensity Objects (%) [2]: 5%
Population Membrane Permeable-Phenotype (%) [2]: 4%
Population Mitochondria Different-Phenotype (%) [2]: 6%
Population Mitotic Cells (%) [2]: 55%
Population Normal (%) [2]: 94%
Population Pyknosed Nuclei (%) [2]: 14%
Population Tubulin-Different-Phenotype (%) [2]: 12%
Total Cell Count [2]: 68
Population Apoptotic (%) [3]: 66%
Population Fragmented Nuclei (%) [3]: 23%
Population Healthy Nuclei (%) [3]: 31%
Population Hoechst High Intensity Objects (%) [3]: 10%
Population Membrane Permeable-Phenotype (%) [3]: 21%
Population Mitochondria Different-Phenotype (%) [3]: 0%
Population Mitotic Cells (%) [3]: 33%
Population Normal (%) [3]: 90%
Population Pyknosed Nuclei (%) [3]: 45%
Population Tubulin-Different-Phenotype (%) [3]: 21%
Total Cell Count [3]: 130
Population Apoptotic (%) [4]: 40%
Population Fragmented Nuclei (%) [4]: 17%
Population Healthy Nuclei (%) [4]: 65%
Population Hoechst High Intensity Objects (%) [4]: 6%
Population Membrane Permeable-Phenotype (%) [4]: 7%
Population Mitochondria Different-Phenotype (%) [4]: 10%
Population Mitotic Cells (%) [4]: 60%
Population Normal (%) [4]: 93%
Population Pyknosed Nuclei (%) [4]: 17%
Population Tubulin-Different-Phenotype (%) [4]: 10%
Total Cell Count [4]: 62
Population Apoptotic (%) [5]: 50%
Population Fragmented Nuclei (%) [5]: 32%
Population Healthy Nuclei (%) [5]: 40%
Population Hoechst High Intensity Objects (%) [5]: 10%
Population Membrane Permeable-Phenotype (%) [5]: 26%
Population Mitochondria Different-Phenotype (%) [5]: 9%
Population Mitotic Cells (%) [5]: 50%
Population Normal (%) [5]: 89%
Population Pyknosed Nuclei (%) [5]: 27%
Population Tubulin-Different-Phenotype (%) [5]: 34%
Total Cell Count [5]: 170
Population Apoptotic (%) [6]: 46%
Population Fragmented Nuclei (%) [6]: 8%
Population Healthy Nuclei (%) [6]: 71%
Population Hoechst High Intensity Objects (%) [6]: 3%
Population Membrane Permeable-Phenotype (%) [6]: 5%
Population Mitochondria Different-Phenotype (%) [6]: 7%
Population Mitotic Cells (%) [6]: 53%
Population Normal (%) [6]: 96%
Population Pyknosed Nuclei (%) [6]: 20%
Population Tubulin-Different-Phenotype (%) [6]: 18%
Total Cell Count [6]: 77
Population Apoptotic (%) [7]: 70%
Population Fragmented Nuclei (%) [7]: 44%
Population Healthy Nuclei (%) [7]: 30%
Population Hoechst High Intensity Objects (%) [7]: 21%
Population Membrane Permeable-Phenotype (%) [7]: 13%
Population Mitochondria Different-Phenotype (%) [7]: 13%
Population Mitotic Cells (%) [7]: 30%
Population Normal (%) [7]: 78%
Population Pyknosed Nuclei (%) [7]: 25%
Population Tubulin-Different-Phenotype (%) [7]: 33%
Total Cell Count [7]: 152
Population Apoptotic (%) [8]: 71%
Population Fragmented Nuclei (%) [8]: 12%
Population Healthy Nuclei (%) [8]: 62%
Population Hoechst High Intensity Objects (%) [8]: 5%
Population Membrane Permeable-Phenotype (%) [8]: 11%
Population Mitochondria Different-Phenotype (%) [8]: 20%
Population Mitotic Cells (%) [8]: 28%
Population Normal (%) [8]: 94%
Population Tubulin-Different-Phenotype (%) [8]: 20%
Total Cell Count [8]: 59
Population Apoptotic (%) [9]: 66%
Population Fragmented Nuclei (%) [9]: 41%
Population Healthy Nuclei (%) [9]: 46%
Population Hoechst High Intensity Objects (%) [9]: 14%
Population Membrane Permeable-Phenotype (%) [9]: 13%
Population Mitochondria Different-Phenotype (%) [9]: 1%
Population Mitotic Cells (%) [9]: 33%
Population Normal (%) [9]: 85%
Population Pyknosed Nuclei (%) [9]: 12%
Population Tubulin-Different-Phenotype (%) [9]: 19%
Total Cell Count [9]: 170
Population Apoptotic (%) [10]: 100%
Population Fragmented Nuclei (%) [10]: 26%
Population Healthy Nuclei (%) [10]: 72%
Population Hoechst High Intensity Objects (%) [10]: 11%
Population Membrane Permeable-Phenotype (%) [10]: 10%
Population Mitotic Cells (%) [10]: 0%
Population Normal (%) [10]: 88%
Population Pyknosed Nuclei (%) [10]: 0%
Population Tubulin-Different-Phenotype (%) [10]: 5%
Total Cell Count [10]: 184
Population Apoptotic (%) [11]: 80%
Population Fragmented Nuclei (%) [11]: 56%
Population Healthy Nuclei (%) [11]: 29%
Population Hoechst High Intensity Objects (%) [11]: 20%
Population Membrane Permeable-Phenotype (%) [11]: 16%
Population Mitochondria Different-Phenotype (%) [11]: 16%
Population Mitotic Cells (%) [11]: 20%
Population Normal (%) [11]: 79%
Population Pyknosed Nuclei (%) [11]: 13%
Population Tubulin-Different-Phenotype (%) [11]: 23%
Total Cell Count [11]: 180
Population Apoptotic (%) [12]: 57%
Population Fragmented Nuclei (%) [12]: 50%
Population Healthy Nuclei (%) [12]: 45%
Population Hoechst High Intensity Objects (%) [12]: 17%
Population Membrane Permeable-Phenotype (%) [12]: 5%
Population Mitochondria Different-Phenotype (%) [12]: 10%
Population Mitotic Cells (%) [12]: 42%
Population Normal (%) [12]: 82%
Population Pyknosed Nuclei (%) [12]: 3%
Population Tubulin-Different-Phenotype (%) [12]: 6%
Total Cell Count [12]: 239

Cc1cc(NC(=O)c2cccc(S(F)(F)(F)(F)F)c2)cc(-n2ccn3nc(-c4cccnc4)cc23)c1 [BAY-309]
Population Apoptotic (%) [3]: 72% and 60%
Population Fragmented Nuclei (%) [3]: 29% and 25%
Population Healthy Nuclei (%) [3]: 45% and 52%
Population Hoechst High Intensity Objects (%) [3]: 11% and 13%
Population Mitochondria Different-Phenotype (%) [3]: 16% and 14%
Population Mitotic Cells (%) [3]: 27% and 39%
Population Normal (%) [3]: 88% and 86%
Population Pyknosed Nuclei (%) [3]: 25% and 22%
Total Cell Count [3]: 260 and 213
Population Apoptotic (%) [4]: 54% and 62%
Population Fragmented Nuclei (%) [4]: 66% and 44%
Population Healthy Nuclei (%) [4]: 20% and 40%
Population Hoechst High Intensity Objects (%) [4]: 29% and 31%
Population Membrane Permeable-Phenotype (%) [4]: 16% and 20%
Population Mitochondria Different-Phenotype (%) [4]: 33% and 35%
Population Mitotic Cells (%) [4]: 45% and 37%
Population Normal (%) [4]: 70% and 68%
Population Pyknosed Nuclei (%) [4]: 12% and 16%
Population Tubulin-Different-Phenotype (%) [4]: 50% and 80%
Total Cell Count [4]: 122 and 73
Population Apoptotic (%) [7]: 80% and 62%
Population Fragmented Nuclei (%) [7]: 24% and 21%
Population Healthy Nuclei (%) [7]: 47% and 56%
Population Hoechst High Intensity Objects (%) [7]: 16% and 15%
Population Mitotic Cells (%) [7]: 19% and 37%
Population Normal (%) [7]: 83% and 84%
Population Pyknosed Nuclei (%) [7]: 28% and 21%
Population Tubulin-Different-Phenotype (%) [7]: 83% and 28%
Total Cell Count [7]: 241 and 216
Population Apoptotic (%) [8]: 60% and 90%
Population Fragmented Nuclei (%) [8]: 66% and 57%
Population Healthy Nuclei (%) [8]: 20% and 26%
Population Hoechst High Intensity Objects (%) [8]: 36% and 25%
Population Membrane Permeable-Phenotype (%) [8]: 11% and 0%
Population Mitochondria Different-Phenotype (%) [8]: 29% and 22%
Population Normal (%) [8]: 63% and 75%
Population Pyknosed Nuclei (%) [8]: 12% and 15%
Population Tubulin-Different-Phenotype (%) [8]: 41%
Total Cell Count [8]: 128 and 92
